Biological target in the first experiment: not listed separately
The experiment is described as follows: Inhibition of HCV NS3 protease by FRET assay. Also noted: species or system Hepacivirus hominis. The gist of the method: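 Full-length HCV NS3 (protease–helicase/NTPase) protein, protease activity read by FRET. Enzyme at 1 nM incubated 10 min at 30 °C in 50 mM HEPES pH 7.5, 10 mM DTT, 40% glycerol before measurement. Inhibitor Ki given with standard deviation. Wild type and the A156T and D168V variants were tested.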
Take `C=C[C@@H]1C[C@]1(NC(=O)[C@H](NC(=O)[C@@H](NC(=O)OC(C)(C)C)C(C)(C)C)c1ccc(OC)cc1)C(=O)NS(=O)(=O)C1CC1`: the affinity, expressed as Ki, was 34 µM.

For the molecule `O=C(O)CNc1nc(Cl)c(Cc2ccccc2)n(CC(=O)Nc2ccccc2C(=O)NS(=O)(=O)c2ccc(C(F)(F)F)cc2)c1=O`, the Ki (in general, the dissociation constant of the complex between target and ligand, obtained from inhibition or displacement) amounted to 1.5 µM.

`Cc1c(Cl)nc(NCC(N)=O)c(=O)n1CC(=O)Nc1ccccc1C(=O)NS(=O)(=O)c1ccc(C(F)(F)F)cc1` registered a Ki of 18 µM.

As for `O=C(O)CNc1nc(Cl)c(-c2ccccc2)n(CC(=O)Nc2ccccc2C(=O)NS(=O)(=O)c2ccc(C(F)(F)F)cc2)c1=O`, the affinity, expressed as Ki, was 3 µM.

For `C=C[C@@H]1C[C@]1(NC(=O)C(c1ccccc1)n1c(C)c(Cl)nc(NCCN2CCOCC2)c1=O)C(=O)NS(=O)(=O)C1CC1` (some centres undefined), the Ki is 11 µM.

Take `C=C[C@@H]1C[C@]1(NC(=O)C(c1ccccc1)n1c(C)c(Cl)nc(N)c1=O)C(=O)NS(=O)(=O)C1CC1` (some centres undefined): the Ki was determined as 11 µM. This lies in the double-digit micromolar range.

Molecule `Cc1c(Cl)nc(NC(=O)OC(C)(C)C)c(=O)n1C(C(=O)Nc1ccccc1C(=O)NS(=O)(=O)c1ccc(C(F)(F)F)cc1)c1ccccc1` (centres undefined) came in with a Ki of 3.8 µM.

Regarding `C=C[C@@H]1C[C@]1(NC(=O)C(c1ccccc1)n1c(C)c(Cl)nc(NCC(=O)N(C)C)c1=O)C(=O)NS(=O)(=O)C1CC1` (some centres undefined), the Ki came out at 28 µM.

`C=C[C@@H]1C[C@]1(NC(=O)C(c1ccccc1)n1c(C)c(Cl)nc(NC(=O)OC(C)(C)C)c1=O)C(=O)O` (stereo in doubt; 29b): the Ki was 13 µM.

Molecule `O=C(O)CNc1nc(Cl)cn(C(C(=O)Nc2ccccc2C(=O)NS(=O)(=O)c2ccc(C(F)(F)F)cc2)c2ccccc2)c1=O` (centres undefined) registered a Ki of 2.3 µM.

For `C=C[C@@H]1C[C@]1(NC(=O)C(c1ccccc1)n1c(C)c(Cl)nc(NCCC(C)(C)C)c1=O)C(=O)NS(=O)(=O)C1CC1` (some centres undefined), the Ki is 6.8 µM.

As to `C=C[C@@H]1C[C@]1(NC(=O)C(c1ccc(OC)cc1)n1c(C)c(Cl)nc(NC(=O)OC(C)(C)C)c1=O)C(=O)NS(=O)(=O)C1CC1` (some centres undefined), the Ki worked out at 7.2 µM.

On to `C=C[C@@H]1C[C@]1(NC(=O)C(c1ccccc1)n1c(C)c(Cl)nc(NCC(=O)N2CCOCC2)c1=O)C(=O)NS(=O)(=O)C1CC1` (some centres undefined), for which the Ki worked out at 10 µM.

`C=C[C@@H]1C[C@]1(NC(=O)[C@@H](NC(=O)[C@@H](NC(=O)OC(C)(C)C)C(C)(C)C)c1ccc(OC)cc1)C(=O)NS(=O)(=O)C1CC1` registered a Ki of 5.4 µM. Against the preceding molecule, the Ki is about 1.9-fold lower.

`C=C[C@@H]1C[C@]1(NC(=O)C(c1ccccc1)n1c(C)c(Cl)nc(NC(=O)OC(C)(C)C)c1=O)C(=O)O` (stereo in doubt; 29a) showed a Ki of 11 µM.

Take `C=C[C@@H]1C[C@]1(NC(=O)C(c1ccccc1)n1c(C)c(Cl)nc(NCC(N)=O)c1=O)C(=O)NS(=O)(=O)C1CC1` (some centres undefined): the affinity corresponds to a Ki of 12 µM.

As to `Cc1c(Cl)nc(NC(=O)OC(C)(C)C)c(=O)n1C(C(=O)N[C@@H](CC1CC1)C(=O)NS(=O)(=O)C1CC1)c1ccccc1` (some centres undefined), the Ki turned out to be 9.6 µM.

`C=C[C@@H]1C[C@]1(NC(=O)C(c1ccccc1)n1c(C)c(Cl)nc(NCCc2ccccc2)c1=O)C(=O)NS(=O)(=O)C1CC1` (some centres undefined) gave a Ki of 8.3 µM.

`C=C[C@@H]1C[C@]1(NC(=O)C(c1ccccc1)n1c(C)c(Cl)nc(NC(=O)OC(C)(C)C)c1=O)C(=O)NS(=O)(=O)C1CC1` (some centres undefined) had a Ki of 4.3 µM.

The next experiment deals with NS3 protease (Hepatitis C virus subtype 1b, UniProt Q0ZMF1, A156T). The experiment is described as follows: Inhibition of HCV NS3 protease A156T mutant by FRET assay. Also noted: species or system Hepacivirus hominis. The gist of the method: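 Protease activity of full-length HCV NS3 (protease–helicase/NTPase) was measured by FRET. 1 nM enzyme was incubated 10 min at 30 °C in 50 mM HEPES pH 7.5, 10 mM DTT, 40% glycerol before read-out.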
On to `O=C(O)CNc1nc(Cl)c(Cc2ccccc2)n(CC(=O)Nc2ccccc2C(=O)NS(=O)(=O)c2ccc(C(F)(F)F)cc2)c1=O`, for which the Ki stood at 2.5 µM.

The molecule `O=C(O)CNc1nc(Cl)c(-c2ccccc2)n(CC(=O)Nc2ccccc2C(=O)NS(=O)(=O)c2ccc(C(F)(F)F)cc2)c1=O` displayed a Ki of 5.6 µM.

Regarding `Cc1c(Cl)nc(NC(=O)OC(C)(C)C)c(=O)n1C(C(=O)Nc1ccccc1C(=O)NS(=O)(=O)c1ccc(C(F)(F)F)cc1)c1ccccc1` (centres undefined), affinity was put at a Ki of 1.5 µM. Compared with the last molecule, the Ki is about 3.7-fold lower.

In turn, `O=C(O)CNc1nc(Cl)cn(C(C(=O)Nc2ccccc2C(=O)NS(=O)(=O)c2ccc(C(F)(F)F)cc2)c2ccccc2)c1=O` (centres undefined) showed a Ki of 1.8 µM.

The molecule `C=C[C@@H]1C[C@]1(NC(=O)C(c1ccccc1)n1c(C)c(Cl)nc(NC(=O)OC(C)(C)C)c1=O)C(=O)NS(=O)(=O)C1CC1` (some centres undefined) returned a Ki of 5.9 µM.

The values are drawn from ChEMBL document CHEMBL1221280, “Discovery of achiral inhibitors of the hepatitis C virus NS3 protease based on 2(1H)-pyrazinones” (Bioorg Med Chem, 2010).
